Results pooled from the literature.
Compare with care: the assays were run in different laboratories.
Target: Mitogen-activated protein kinase kinase kinase 13 (MAP3K13, Homo sapiens, UniProt O43283)
Residues used in one study (O43283 1-966): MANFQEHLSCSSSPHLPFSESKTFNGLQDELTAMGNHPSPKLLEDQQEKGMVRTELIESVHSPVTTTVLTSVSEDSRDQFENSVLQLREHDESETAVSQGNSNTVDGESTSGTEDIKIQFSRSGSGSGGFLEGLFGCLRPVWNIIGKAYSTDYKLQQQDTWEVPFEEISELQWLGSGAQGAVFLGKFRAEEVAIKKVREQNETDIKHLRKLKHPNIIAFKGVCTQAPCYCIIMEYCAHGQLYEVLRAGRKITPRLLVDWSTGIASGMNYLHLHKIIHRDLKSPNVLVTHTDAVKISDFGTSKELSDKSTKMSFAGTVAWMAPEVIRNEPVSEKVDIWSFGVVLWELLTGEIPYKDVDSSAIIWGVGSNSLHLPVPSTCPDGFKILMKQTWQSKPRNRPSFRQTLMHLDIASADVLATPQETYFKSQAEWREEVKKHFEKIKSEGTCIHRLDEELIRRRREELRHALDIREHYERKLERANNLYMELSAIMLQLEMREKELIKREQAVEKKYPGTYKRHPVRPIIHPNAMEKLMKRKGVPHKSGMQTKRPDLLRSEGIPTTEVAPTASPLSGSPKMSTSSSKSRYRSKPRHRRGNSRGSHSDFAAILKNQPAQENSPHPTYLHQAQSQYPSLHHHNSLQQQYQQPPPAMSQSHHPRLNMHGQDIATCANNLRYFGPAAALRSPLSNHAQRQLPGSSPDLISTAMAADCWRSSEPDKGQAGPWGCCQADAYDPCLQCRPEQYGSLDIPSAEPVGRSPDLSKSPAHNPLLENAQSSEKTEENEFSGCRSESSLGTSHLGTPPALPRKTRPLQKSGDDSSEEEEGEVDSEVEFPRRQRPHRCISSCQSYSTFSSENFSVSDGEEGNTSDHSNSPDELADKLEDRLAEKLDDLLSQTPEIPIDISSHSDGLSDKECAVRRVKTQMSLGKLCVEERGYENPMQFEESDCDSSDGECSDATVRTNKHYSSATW

Nc1ncc2c(n1)-c1c([nH]c3ccc(C#CC4CC4)cc13)CCCC2 — remaining binding (binding; competition with immobilised ligand; 1 µM): 61%
CN(c1nccc(-c2cnn3ncccc23)n1)C1CC1 — remaining binding (binding; 1 µM): 18%
COc1cnc(Nc2cccc(S(N)(=O)=O)c2)nc1N1CCN(c2ccccc2)CC1 — remaining binding (binding; competition with immobilised ligand; 1 µM): 96%
CO[C@@H](C)c1c(Nc2ccc([C@H](N(C)C(=O)C3CCS(=O)(=O)CC3)C(F)(F)F)cc2)cnc2cc(Cl)nn12 — remaining binding (cell-free assay; competition with immobilised ligand; 1 µM): 78%
Cc1cnn2ncc(-c3ccnc(N(C)C)n3)c2c1 — remaining binding (binding; 1 µM): 70%
CN1CCN(c2cnc3c(C4CCN(C(=O)c5ccc(OC(F)(F)F)cc5N)CC4)ncnc3c2)CC1 — remaining binding (cell-free assay; competition with immobilised ligand; 1 µM): 100%
CN(C)c1ncc(F)c(-c2cnn3ncccc23)n1 — remaining binding (binding; 1 µM): 90%
CC(=O)C1=C(C)N(c2cccc(C(F)(F)F)c2)C(=O)N[C@@H]1c1ccc(C#N)nc1 — remaining binding (cell-free assay; competition with immobilised ligand; 1 µM): 92.4%
O=C(c1ccc(Nc2ncc(Cl)c(-c3cc4ccccc4s3)n2)cc1)N1CCC(N2CCCC2)CC1 — remaining binding (binding; competition with immobilised ligand; 1 µM): 46%
CC1CCCN1c1nccc(-c2cnn3ncccc23)n1 (centres unmarked) — remaining binding (binding; 1 µM): 100%
O=C(NCCCN1CCOCC1)c1ccc(Nc2ncc(Cl)c(-c3ccc(Cl)s3)n2)cc1 — remaining binding (binding; competition with immobilised ligand; 1 µM): 92%
O=C(NC[C@@H]1[C@H]2CN(C(=O)OCc3cc(C(F)(F)F)cc(C(F)(F)F)c3)C[C@@H]12)c1ccc2[nH]nnc2c1 — remaining binding (cell-free assay; competition with immobilised ligand; 1 µM): 86%
C[C@H]1CCN(c2nccc(-c3cnn4ncccc34)n2)C1 — remaining binding (binding; 1 µM): 62%
FC(F)(F)Oc1cccc(-c2cnc3ccc(-c4ccncc4)nn23)c1 — remaining binding (cell-free assay; competition with immobilised ligand; 5 µM): 83%
CCN1CCN(Cc2ccc(C(=O)Nc3ccc(C)c(Oc4ccc5c(c4)CC(=O)N5)c3)cc2C(F)(F)F)CC1 — remaining binding (binding; competition with immobilised ligand; 1 µM): 100%
Cc1cnc(Nc2ccc(C(=O)N3CCC(N4CCCC4)CC3)cc2)nc1-c1cc2ccccc2s1 — remaining binding (binding; competition with immobilised ligand; 1 µM): 25%
C[C@H](NC(=O)c1cnc2n1[C@](C)(Cc1ccc(C#N)cc1)C(=O)N2c1cc(Cl)c(F)c(Cl)c1)C(=O)NC1(c2ccccn2)CC1 — remaining binding (cell-free assay; competition with immobilised ligand; 1 µM): 100%
CN(C)c1nccc(-c2cnn3ncccc23)n1 — remaining binding (binding; 1 µM): 85%
CC(=O)N1CCC(c2ccc(C(=O)NC(=N)N)cc2C(F)(F)F)CC1 — remaining binding (cell-free assay; competition with immobilised ligand; 1 µM): 100%
O=C(Nc1c[nH]nc1C(=O)NC1CCNCC1)c1cc(F)cc(F)c1 — remaining binding (binding; competition with immobilised ligand; 1 µM): 100%
